Only some compounds are listed: those with a hit (about 0.77% of all), similar ones and a draw of the others.
mIAP act: increases mouse intestinal alkaline phosphatase activity; AID 2805; 330,000 compounds, 0.24% hits; muIAP, CDP-Star luminescence, 30 min; hits give high values; 1 = vehicle-only enzyme signal, 0 = enzyme-free wells; activation factor at 10 µM;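 active = activation factor of at least 2 at 20 µM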
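Assay system: mouse IAP enzyme / Compound: DMSO-dissolved test compounds / Timing: 30 min, room temperature / Measured by: luminescence from enzymatic CDP-Star hydrolysis / Control set: DMSO-only wells, enzyme-free buffer wells as negative control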
bIAP act: intestinal alkaline phosphatase (bovine) activation; purified bovine IAP, CDP-star luminescence, 30 min; hits give high values; fold of DMSO-control signal, blank-subtracted; activation factor at 20 µM; 200,000 compounds, 0.17% hits;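 active = activation factor of 2 or more at 20 µM, a signal rise over negative controls twice the positive control's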
mIAP block: blocks mouse intestinal alkaline phosphatase. purified mouse IAP, CDP-Star luminescence, 30 min. inhibition, % at 10 µM. 330,000 compounds, 0.2% hits. AID 2806;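 active = inhibition of at least 40% at 10 µM in the primary screen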
hIAP activ: increases human intestinal alkaline phosphatase activity. purified human IAP, CDP-Star luminescence, 30 min; hits give high values; 1 = vehicle-only enzyme, 0 = enzyme-free background. 330,000 compounds, 0.16% hits. activation factor at 10 µM;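 active = activation factor of the enzyme at least 2-fold when tested at 20 µM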
Target sequence (P09923 whole entry, looked up): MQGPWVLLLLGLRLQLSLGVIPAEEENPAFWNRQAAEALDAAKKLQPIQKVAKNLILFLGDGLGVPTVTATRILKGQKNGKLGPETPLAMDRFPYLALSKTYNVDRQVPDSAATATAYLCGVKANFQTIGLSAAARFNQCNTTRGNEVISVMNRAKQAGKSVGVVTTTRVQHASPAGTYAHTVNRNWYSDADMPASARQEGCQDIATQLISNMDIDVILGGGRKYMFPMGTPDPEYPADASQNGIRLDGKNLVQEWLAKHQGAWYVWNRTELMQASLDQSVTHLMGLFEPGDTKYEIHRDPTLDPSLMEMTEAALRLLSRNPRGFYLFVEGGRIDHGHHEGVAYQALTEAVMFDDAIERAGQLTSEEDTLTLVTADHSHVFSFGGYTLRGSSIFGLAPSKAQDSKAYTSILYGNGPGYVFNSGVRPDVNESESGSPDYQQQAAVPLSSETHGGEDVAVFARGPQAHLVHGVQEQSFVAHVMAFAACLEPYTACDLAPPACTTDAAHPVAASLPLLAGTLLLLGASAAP
bIAP inhibitor: blocks bovine intestinal alkaline phosphatase activity | purified bovine IAP, CDP-star luminescence, 30 min | inhibition, % at 20 µM | 190,000 tested, under 10 active | AID 1019;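 active = over 50% inhibition of intestinal alkaline phosphatase at 20 µM in the single-dose screen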
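Assay system – bovine IAP enzyme · Quantity – bovine IAP at 1/65,000,000 final dilution · Detection – CDP-star luminescence signal · Times – 30 min reaction at room temperature · Also added – CDP-star substrate at 30 µM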
hIAP inh: blocks human intestinal alkaline phosphatase | purified IAP, CDP-Star luminescence, 30 min | inhibition, % at 10 µM | AID 2544 | 330,000 compounds, 0.12% hits | P09923;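 active = inhibition reaching a set limit with compound at 10 µM in the primary screen, cut at about 35% in these data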
hIAP act confirm: human IAP activation confirmation; shares compounds with hIAP activ; purified IAP, CDP-Star luminescence, 30 min; hits give low values; activation (%Activity, negative = activation), % at 8.3 µM; 880 compounds, 10% hits; AID 434926;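 active = at least twofold enzyme activation in any of six single-dose repeats, which the averaged readout prints as negative percent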
Large screens that a line does not name were inactive (follow-up assays come after a bar, where shown).

CCOC(=O)[C@@H]1[C@H]2COc3ccc(Br)cc3[C@@H]2N2C(=O)N(c3cccc(F)c3)C(=O)[C@]12C	none (no result: bIAP act, bIAP inhibitor)
CCn1c2ccccc2c2cc(/C=N/n3c(-c4cc(C)[nH]n4)n[nH]c3=S)ccc21	hIAP activ 2.1 (no result: bIAP act, bIAP inhibitor) | hIAP act confirm inactive
O=C(NNc1ccc([N+](=O)[O-])cc1[N+](=O)[O-])c1ccco1	hIAP inh 36 (no result: bIAP act, bIAP inhibitor) | hIAP act confirm inactive
O=C(COc1ccccc1)NCC(=O)N/N=C/c1ccc(O)cc1O	hIAP activ 2.1 (no result: bIAP act, bIAP inhibitor) | hIAP act confirm inactive
Cc1ccsc1C(=O)NNC(=S)NC1CCCCC1	hIAP activ 2.3 (no result: bIAP act, bIAP inhibitor) | hIAP act confirm inactive
O=C(NNC(=S)NC1CCCCC1)c1ccccc1Br	hIAP activ 2 (no result: bIAP act, bIAP inhibitor) | hIAP act confirm -43
CC(=O)NNc1ncnc2c1cnn2-c1ccc(C)c(Cl)c1	none
CC1CCCCC1NC(=O)COC(=O)c1ccccc1NC(=O)c1ccco1 (configuration not stated)	hIAP inh 82 | hIAP act confirm inactive
Cc1ccc(C(=O)NC(C)c2nc3ccccc3n2CC(=O)Nc2c(C)cc(C)cc2C)cc1 (configuration not stated)	mIAP act 2.7, hIAP activ 4 (no result: bIAP act, bIAP inhibitor) | hIAP act confirm inactive
COc1ccc(S(=O)(=O)N(C)C[C@H]2Oc3ccc(NC(=O)Nc4ccc(C(F)(F)F)cc4)cc3C(=O)N([C@H](C)CO)C[C@@H]2C)cc1	none (no result: bIAP act, bIAP inhibitor)
Cc1ccc(C2CC2C(=O)NNC(=S)Nc2ccc(Cl)cc2)cc1 (configuration not stated)	hIAP activ 2.4 | hIAP act confirm inactive
O=C(N/N=C\c1ccc([N+](=O)[O-])o1)c1cncc(Br)c1	none (no result: bIAP act, bIAP inhibitor)
O=C(NNC(=S)NCc1ccco1)c1ccccc1Br	hIAP activ 2.3 (no result: bIAP act, bIAP inhibitor) | hIAP act confirm inactive
O=C(Nc1ccccc1)c1ccccc1NC(=O)[C@H]1CCCC[C@H]1C(=O)O	none (no result: bIAP act, bIAP inhibitor)
N#CC(C#N)=NNc1ccc([N+](=O)[O-])cc1	hIAP inh 35 (no result: bIAP act, bIAP inhibitor) | hIAP act confirm inactive
CCNC(=O)Cc1c(OC)ccc2cc(Br)ccc12	hIAP inh 43 | hIAP act confirm inactive
N#Cc1cc(Oc2ccccc2)c(-n2nnc3ccccc32)cc1C#N	hIAP inh 35 | hIAP act confirm inactive
C=CCN(c1ccccc1OC)S(=O)(=O)c1cccc(C(=O)NCc2cccs2)c1	none (no result: bIAP act, bIAP inhibitor)
COc1ccc(S(=O)(=O)N(C)C[C@H]2Oc3ccc(NC(=O)Nc4ccc5c(c4)OCO5)cc3CC(=O)N([C@@H](C)CO)C[C@@H]2C)cc1	none (no result: bIAP act, bIAP inhibitor)
Cn1cnc(S(=O)(=O)Nc2ccc(OC(F)(F)F)cc2)c1	none
Cc1cc(C(=O)Nc2ccccc2Cl)c2ccccc2n1	hIAP inh 38 (no result: bIAP act, bIAP inhibitor) | hIAP act confirm inactive
CCSc1nnc(NC(=O)CSc2sc3c(O)cc(=O)[nH]c3c2C#N)s1	none (no result: bIAP act, bIAP inhibitor)
Cc1ccc(CN2CCC(c3nc4ccc(Cl)cc4[nH]3)CC2)cc1	none
CCCN1C=CC(=CC=C(C#N)C#N)C=C1	none (no result: bIAP act, bIAP inhibitor)
COc1ccc(OC)c(/C=C2\Oc3cc(OCC(=O)N4CCC(C(=O)O)CC4)ccc3C2=O)c1	none (no result: bIAP act, bIAP inhibitor)
CCc1cc2ccc(C)cc2nc1SCC(=O)N1CCN(C(=O)c2ccco2)CC1	hIAP activ 2.1 | hIAP act confirm inactive
COc1ccc(OC)c(NC(=O)c2cc(-c3cc(C)c(C)cc3O)n[nH]2)c1	hIAP activ 2.2 (no result: bIAP act, bIAP inhibitor) | hIAP act confirm inactive
CCOC(=O)c1ccc(NC(=S)NCCc2ccc(OC)c(OC)c2)cc1	none (no result: bIAP act, bIAP inhibitor)
Nc1oc2ccccc2c(=O)c1C=O	hIAP inh 73 | hIAP act confirm inactive
Cn1cc(Br)c(C(=O)n2cc(Br)cn2)n1	none
Cc1ccc(C(=O)Nn2cnnc2)cc1	none (no result: bIAP act, bIAP inhibitor)
COc1cccc(-c2nc(CS(=O)(=O)CC(=O)Nc3cc(OC)ccc3OC)c(C)o2)c1	hIAP inh 36 (no result: bIAP act, bIAP inhibitor) | hIAP act confirm inactive
CCOC(=O)Cc1csc(NC(=O)CN2C(=O)c3ccccc3S2(=O)=O)n1	hIAP activ 2.1 | hIAP act confirm inactive
O=C(Cc1ccccc1)NNC(=S)Nc1ccc(Cl)cc1	hIAP activ 2.1 | hIAP act confirm inactive
COc1ccc(/C(O)=C/C(=O)C(=O)NNC(=O)c2ccccc2)cc1	hIAP activ 2.2 (no result: bIAP act, bIAP inhibitor) | hIAP act confirm inactive
O=C(NNC(=S)NC(=O)c1ccccc1)c1cccnc1	hIAP activ 2.5 (no result: bIAP act, bIAP inhibitor) | hIAP act confirm -320
Cc1cc2nc(C3CCN(Cc4nnnn4Cc4cccs4)CC3)[nH]c2cc1C	hIAP inh 37 (no result: bIAP inhibitor) | hIAP act confirm inactive
Cc1cc(Cl)cc(C)c1OCCCCn1ccnc1	none
Cc1ccc(NC(=O)C2CC(=O)n3c(nc4ccccc43)N2)cc1 (configuration not stated)	none
COc1ccc(NC(=O)c2cc(-c3cc(C)c(C)cc3O)n[nH]2)c(OC)c1	hIAP activ 2.1 (no result: bIAP act, bIAP inhibitor) | hIAP act confirm inactive
CC(=O)Nc1ccc(N/C(N)=N/c2nc(C)cc(C)n2)cc1	none
COc1ccc(SC[C@H](Cc2ccccc2)N2CC[C@@H](C(C)(C)C)CCC2=O)cc1	none (no result: bIAP act, bIAP inhibitor)
COC(=O)c1cc(C#N)c(Oc2ccccc2OC)nc1C	hIAP inh 36 | hIAP act confirm inactive
O=C(O)c1ccc(N2C(=O)/C(=C/C=C/c3ccccc3)SC2=S)cc1	none
O=C(CCC(=O)c1cccs1)OCC(=O)c1ccccc1F	none (no result: bIAP act, bIAP inhibitor)
CN1C(=O)/C(=C/c2cc(N=Nc3ccccc3)ccc2O)SC1=S	mIAP block 40, hIAP inh 46 | hIAP act confirm inactive
COCC(=O)N1CCC(Oc2ccc(C(=O)NCc3cc(C)no3)cc2)CC1	hIAP inh 36 (no result: bIAP act, bIAP inhibitor) | hIAP act confirm inactive
CCc1ccc(OCC(=O)Nc2ncn[nH]2)cc1	hIAP activ 2.1 | hIAP act confirm inactive
Cc1ccc(CNC(=O)C2CCN(S(=O)(=O)c3ccc4c(c3)CC(C)N4C(=O)C3CCC3)CC2)o1 (configuration not stated)	none (no result: bIAP act, bIAP inhibitor)
CC(=O)N1CCN(C(=O)COc2ccc(Br)cc2)CC1	none
CC(C)(CC(=O)O)CC(=O)N1CCN(c2nc3cc(Cl)ccc3s2)CC1	none (no result: bIAP act, bIAP inhibitor)
Cc1ccccc1NC(=O)NCC1CCN(c2ccc(S(=O)(=O)N3CCOCC3)cc2)CC1	none (no result: bIAP act, bIAP inhibitor)
COc1ccc(C(=O)N2CCCC(Nc3ccc(F)cc3)C2)c(OC)c1 (configuration not stated)	none (no result: bIAP act, bIAP inhibitor)
COc1ccc(N(C(=O)C2CSC(=O)C2)C(C(=O)NC(C)(C)C)c2ccncc2)cc1 (configuration not stated)	none
Cc1nn(C)c(C(=O)NNC(=S)NCc2ccccc2)c1Cl	hIAP activ 2 (no result: bIAP act, bIAP inhibitor) | hIAP act confirm -141
CC(=O)Nc1ccc(S(=O)(=O)N(C)CCOCc2ccccc2)cc1	hIAP inh 38 | hIAP act confirm inactive
COc1cc(/C=C/C(=O)OCC(=O)NC(=O)NC2CCCCC2)ccc1OC(F)F	hIAP inh 35 (no result: bIAP act, bIAP inhibitor) | hIAP act confirm inactive
O=C1Nc2ccccc2/C1=N\N=C\c1ccc(O)c(O)c1	hIAP inh 35 (no result: bIAP act, bIAP inhibitor) | hIAP act confirm inactive
O=C(Nc1ccc(Cl)cc1)c1nc[nH]c1C(=O)NCCCNC(=O)c1[nH]cnc1C(=O)Nc1ccc(Cl)cc1	hIAP activ 2.1 (no result: bIAP act, bIAP inhibitor) | hIAP act confirm inactive

Screening results (PubChem)
